Only some compounds are listed: those with a hit (about 3.7% of all), similar ones and a draw of the others.
KCNK9 inh: KCNK9 potassium channel inhibitors, primary screen, HEK293 cells, thallium flux | FluxOR thallium flux fluorescence; stronger effect = lower value | B-score at 10 µM | 310,000 compounds, 1.2% hits;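 active = ratio B-score over 3 SD below the library mean, with starting fluorescence within 5 SD of its mean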;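 note: negative B-score means less thallium flux so channel inhibition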
Kir21 block: inhibitors of mouse Kir2.1 inward-rectifier potassium channel. Inward rectifier potassium channel 2 (Mus musculus), P35561. HEK293-Kir2.1, FluxOR thallium flux fluorescence; stronger effect = lower value. B-score at 10 µM. 310,000 compounds, 0.85% hits;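 active = fluorescence ratio B-score at or below minus 3 SD of library scores, with starting-brightness B-score within 2 SD, cut at about -4.2 in these data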;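 note: channel flux triggered by added potassium and thallium sulfate stimulus; B-score of peak minus minimum fluorescence over baseline after thallium stimulus; more negative B-score means stronger Kir2.1 block with less thallium influx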
KCNK3 inh: human KCNK3 channel inhibitors, primary screen, CHO cells, FluxOR thallium flux, B-score; Potassium channel subfamily K member 3 (Homo sapiens), O14649; AID 602410, 2012; B-score at 10 µM; 340,000 compounds, 0.84% hits; FluxOR fluorescence; stronger effect = lower value;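 active = B-score under library mean minus 4 SD, starting fluorescence ratio at most library mean plus 5 SD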;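 note: more negative B-score means stronger inhibition of thallium flux through KCNK3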
Target sequence (O14649 whole entry, looked up): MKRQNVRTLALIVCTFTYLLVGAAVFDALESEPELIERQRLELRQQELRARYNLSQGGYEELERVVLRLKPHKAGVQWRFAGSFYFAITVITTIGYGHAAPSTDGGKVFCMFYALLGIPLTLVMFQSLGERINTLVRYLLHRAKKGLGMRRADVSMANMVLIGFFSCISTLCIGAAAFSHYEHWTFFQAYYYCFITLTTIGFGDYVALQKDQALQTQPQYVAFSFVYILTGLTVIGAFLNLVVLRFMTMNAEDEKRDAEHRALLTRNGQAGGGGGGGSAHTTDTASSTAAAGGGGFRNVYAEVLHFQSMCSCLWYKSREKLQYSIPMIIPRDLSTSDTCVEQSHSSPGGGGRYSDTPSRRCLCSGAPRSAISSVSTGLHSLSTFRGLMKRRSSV
KCNQ1 act: potentiators or activators of KCNQ1 channel, primary screen, cell-based, thallium flux, high-throughput; Potassium voltage-gated channel subfamily KQT member 1 (Homo sapiens), P51787; CHO-K1 KCNQ1, thallium flux FluxOR fluorescence; stronger effect = higher value; B-score at 10 µM; 310,000 compounds, 0.35% hits;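 active = fluorescence ratio B-score, a plate-corrected score, at least three library SD, with initial intensity B-score within 5 SD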
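System: CHO-K1 cells stably expressing KCNQ1 / Medium: assay buffer for compound exposure, DMSO matched across wells / Reagent: thallium- and potassium-containing depolarizing buffer / Compound: one concentration, matched DMSO / Incubation: 20 min compound pretreatment at room temperature / Measured by: kinetic FluxOR fluorescence, 10 s baseline plus 110 s post-stimulus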
hERG rescue: hERG rescue from dofetilide block, primary screen, cell-based, CHO-hERG, FluxOR thallium flux, dofetilide IC70 | 310,000 compounds, 0.51% hits | activation (rescue from dofetilide block), less the hit threshold, % at 10 µM | dofetilide IC70 present | Voltage-gated inwardly rectifying potassium channel KCNH2 (Homo sapiens), Q12809;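 active = activation above the mean of controls blocked by dofetilide plus 5 SD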;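 note: thallium influx through hERG after potassium depolarization seen as dye fluorescence rise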
KCNQ1 block: inhibitors of human KCNQ1 channel, primary screen, cell-based, thallium flux, high-throughput | CHO-K1 KCNQ1, FluxOR thallium flux fluorescence; stronger effect = higher value | B-score at 10 µM | 310,000 compounds, 1.3% hits;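 active = compounds whose thallium flux B-score, printed positive for inhibition, exceeds three library SD while starting fluorescence stays within three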;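 note: channel opened by potassium depolarization with thallium stimulus after 20 min compound exposure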
Active calls of the source: *.

`CC(=O)C[C@H]1c2cc(C(F)(F)F)ccc2S(=O)(=O)N1C1CCCCC1` gave KCNK9 inh inactive, Kir21 block -2.38, KCNK3 inh inactive, KCNQ1 act 10*, hERG rescue -2.4 and KCNQ1 block inactive.
For COc1cccc(OC)c1OCCOCCN1CCN(C)CC1 the results were KCNK9 inh inactive, Kir21 block 0.01, KCNK3 inh inactive, KCNQ1 act 19*, hERG rescue 18.6* and KCNQ1 block inactive.
CN(C)c1ccc(CNCCC(Cc2ccccc2)c2ccco2)cc1 (stereo unspecified) was read as KCNK9 inh inactive, Kir21 block -4.66*, KCNK3 inh inactive, KCNQ1 act inactive, hERG rescue -19.6 and KCNQ1 block inactive.
For O=C(NCC(c1cccs1)N1CCOCC1)c1ccccc1NS(=O)(=O)c1ccc(Cl)c([N+](=O)[O-])c1 (stereo unspecified) the results were KCNK9 inh inactive, Kir21 block 0.5, KCNK3 inh inactive, KCNQ1 act inactive, hERG rescue -12.7 and KCNQ1 block 13*.
For CCOC(=O)c1sc(NC(=S)NC(=O)c2ccco2)nc1C the results were KCNK9 inh inactive, Kir21 block 1.34, KCNK3 inh inactive, KCNQ1 act 9*, hERG rescue 8.9* and KCNQ1 block inactive.
CC(C)(C)c1ccc(C(=O)N2CCN(CCNC(=O)C(=O)NCc3ccccc3)CC2)cc1 was read as KCNK9 inh inactive, Kir21 block 0.03, KCNK3 inh inactive, KCNQ1 act inactive, hERG rescue -5.7 and KCNQ1 block inactive.
Cc1cc(C)c(C)c(S(=O)(=O)Nc2cccc(S(=O)(=O)Nc3ccccc3C(=O)O)c2)c1C was read as KCNK3 inh inactive.
For OCCCc1nc2n(n1)C(c1ccccc1)C=C(c1ccc(F)cc1)N2 (stereo unspecified) the results were KCNK9 inh inactive, Kir21 block -0.92, KCNK3 inh inactive, KCNQ1 act inactive, hERG rescue -16.0 and KCNQ1 block inactive.
Oc1c(Br)cc(/C=N/n2c(-c3ccccc3)n[nH]c2=S)c(Br)c1O was read as KCNK9 inh inactive, Kir21 block 0.34, KCNQ1 act inactive, hERG rescue -10.0 and KCNQ1 block inactive.
`COc1ccccc1-c1c(C)oc2c(CN3CCN(C)CC3)c(O)ccc2c1=O` gave KCNK9 inh inactive, Kir21 block 0.79, KCNK3 inh inactive, KCNQ1 act inactive, hERG rescue -11.1 and KCNQ1 block inactive.
Screening S=C(NCC1CCCO1)N1CCN(c2nc(-c3ccccc3)cs2)CC1 (stereo unspecified) returned KCNK9 inh inactive, Kir21 block -0.8, KCNK3 inh inactive, KCNQ1 act inactive, hERG rescue -7.7 and KCNQ1 block inactive.
`CCOC(=O)C(C(=O)OCC)C(C(=O)OCC)N1CCOCC1` (stereo unspecified) gave KCNK9 inh inactive, Kir21 block 0.57, KCNK3 inh inactive, KCNQ1 act 10*, hERG rescue -4.9 and KCNQ1 block inactive.
Screening O=C(Nc1cccnc1)c1ccc(COc2ccccc2Br)o1 returned KCNK9 inh inactive, Kir21 block 1.05, KCNK3 inh inactive, KCNQ1 act inactive, hERG rescue 22.0* and KCNQ1 block inactive.
For COc1cc(/C=C2\C(=O)ON=C2c2ccc(Cl)cc2)ccc1O the results were KCNK9 inh inactive, Kir21 block -4.75*, KCNK3 inh inactive, KCNQ1 act inactive, hERG rescue -10.5 and KCNQ1 block inactive.
Screening CCCCCc1ccc(-c2ccc(/C=C/C(N)=O)cc2)nc1 returned KCNK9 inh inactive, Kir21 block 1.32, KCNK3 inh inactive, KCNQ1 act inactive, hERG rescue -6.8 and KCNQ1 block inactive.
COc1ccc(C(C(=O)NC2CCCCC2)N(Cc2cccs2)C(=O)Cc2c[nH]c3ccccc23)cc1 (stereo unspecified) was read as KCNK9 inh -7.26*, Kir21 block 1.35, KCNK3 inh inactive, KCNQ1 act inactive, hERG rescue -8.8 and KCNQ1 block inactive.
For Cc1cc(C)nc(SSc2nc(C)cc(C)n2)n1 the results were KCNK9 inh inactive, Kir21 block 0.03, KCNK3 inh inactive, KCNQ1 act inactive, hERG rescue 5.6* and KCNQ1 block inactive.
O=C(O)c1cc(Cl)c2ccccc2c1O was read as KCNK9 inh inactive, Kir21 block 1.82, KCNK3 inh inactive, KCNQ1 act inactive, hERG rescue -13.0 and KCNQ1 block 6*.
`COc1cc(NC(=O)c2ccc(C(=O)c3ccccc3)cc2)cc(OC)c1OC` gave KCNK9 inh inactive, Kir21 block 0.94, KCNK3 inh inactive, KCNQ1 act inactive, hERG rescue -4.9 and KCNQ1 block inactive.
Screening COc1ccc(C(=O)CC(=O)C(=O)Nc2ccccc2C(F)(F)F)cc1 returned KCNK9 inh inactive, Kir21 block 0.4, KCNK3 inh inactive, KCNQ1 act 12*, hERG rescue 7.8* and KCNQ1 block inactive.
Screening Cn1nc(-c2ccccc2)c(C(O)c2ccccc2C(F)(F)F)c1Cl (stereo unspecified) returned KCNK9 inh inactive, Kir21 block -1.31, KCNK3 inh inactive, KCNQ1 act inactive, hERG rescue -13.6 and KCNQ1 block inactive.
O=C(Cc1cccc2ccccc12)Nc1ccc(Br)cc1C(=O)O was read as KCNK9 inh inactive, Kir21 block -0.14, KCNK3 inh inactive, KCNQ1 act inactive, hERG rescue -4.6 and KCNQ1 block 10*.
`COc1ccc(C)cc1NC(=O)C(=O)NNC(=O)c1ccco1` gave KCNK9 inh inactive, Kir21 block 1.05, KCNK3 inh inactive, KCNQ1 act 29*, hERG rescue 34.1* and KCNQ1 block inactive.
Screening COCCn1c(COc2ccc(C)cc2)nc2ccccc21 returned KCNK9 inh inactive, Kir21 block 0.71, KCNK3 inh inactive, KCNQ1 act inactive, hERG rescue -4.8 and KCNQ1 block inactive.
`CCSc1cc(N2CC(C)OC(C)C2)nc(-c2ccccc2Cl)n1` (stereo unspecified) gave KCNK9 inh inactive, Kir21 block 0.34, KCNK3 inh -9.13*, KCNQ1 act inactive, hERG rescue 0.9 and KCNQ1 block inactive.
For CN(C)S(=O)(=O)c1ccc(C(=O)OCC(=O)c2csc(N3CCCCC3)n2)cc1 the results were KCNK3 inh inactive.
`CCOC(=O)C1=C(C)N=C2c3ccccc3C(=O)C2C1c1ccc(Cl)cc1` (stereo unspecified) gave KCNK9 inh -8.01*, Kir21 block -0.62, KCNK3 inh -10.3*, KCNQ1 act inactive, hERG rescue -2.4 and KCNQ1 block inactive.
Screening CC(C)N(C(=S)NC1CCCCC1)c1ccccc1 returned KCNK9 inh inactive, Kir21 block -2.61, KCNQ1 act inactive, hERG rescue -20.8 and KCNQ1 block inactive.

Compound activity as filed in PubChem BioAssay.
